Experimental data from ChEMBL document CHEMBL1138614, “Synthesis and antibacterial activities of novel oxazolidinones having spiro[2,4]heptane moieties” (2009).
Converted amounts (≈) assume the structure as drawn.

Experiments:
Format in all cases: functional
[1] = tested on: Enterococcus; experiment: Antibacterial activity against vancomycin-resistant Enterococcus 3 after 18 to 20 hrs by agar dilution method
Summary of the method: (§1)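 Agar dilution MIC on test agar. Bacteria grown overnight in tryptosoy broth, diluted in the same broth to about 10⁶ cells/mL, then applied with an inoculating device onto agar holding serial twofold dilutions of compound. Plates incubated at 37 °C for 18–20 h. MIC taken as the lowest concentration visibly inhibiting growth, in µg/ml.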

[2] = tested on: Enterococcus; experiment: Antibacterial activity against vancomycin-resistant Enterococcus 5 after 18 to 20 hrs by agar dilution method; summary of the method: as §1
[3] = tested on: Streptococcus agalactiae; experiment: Antibacterial activity against Streptococcus agalactiae ATCC 2901 after 18 to 20 hrs by agar dilution method
Summary of the method: (§2)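 Agar dilution: bacteria grown overnight in tryptosoy broth and diluted in the same broth to about 10⁶ cells/mL. A multipoint inoculating device spotted them onto test agar carrying serial twofold dilutions of compound. Plates were held at 37 °C for 18–20 h. MIC (µg/ml) was read as the lowest concentration giving visible inhibition of growth.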

[4] = tested on: Staphylococcus aureus; experiment: Antibacterial activity against methicillin-resistant Staphylococcus aureus after 18 to 20 hrs by agar dilution method; summary of the method: as §1
[5] = tested on: Streptococcus pneumoniae; experiment: Antibacterial activity against Streptococcus pneumoniae C402 after 18 to 20 hrs by agar dilution method; summary of the method: as §2
[6] = tested on: Enterococcus faecium; experiment: Antibacterial activity against vancomycin-resistant Enterococcus faecium after 18 to 20 hrs by agar dilution method; summary of the method: as §1
[7] = tested on: Enterococcus; experiment: Antibacterial activity against vancomycin-resistant Enterococcus 2 after 18 to 20 hrs by agar dilution method; summary of the method: as §1
[8] = tested on: Enterococcus; experiment: Antibacterial activity against vancomycin-resistant Enterococcus 6 after 18 to 20 hrs by agar dilution method; summary of the method: as §1
[9] = tested on: Enterococcus faecium; experiment: Antibacterial activity against Enterococcus faecium C803 after 18 to 20 hrs by agar dilution method; summary of the method: as §1
[10] = tested on: Haemophilus influenzae; experiment: Antibacterial activity against Haemophilus influenzae after 18 to 20 hrs by agar dilution method; summary of the method: as §2
[11] = tested on: Enterococcus faecalis; experiment: Antibacterial activity against vancomycin-resistant Enterococcus faecalis after 18 to 20 hrs by agar dilution method; summary of the method: as §1
[12] = tested on: Staphylococcus; experiment: Antibacterial activity against Coagulase negative Staphylococcus after 18 to 20 hrs by agar dilution method; summary of the method: as §2
[13] = tested on: Enterococcus; experiment: Antibacterial activity against vancomycin-resistant Enterococcus 1 after 18 to 20 hrs by agar dilution method; summary of the method: as §1
[14] = tested on: Streptococcus pyogenes; experiment: Antibacterial activity against Streptococcus pyogenes ATCC 8736 after 18 to 20 hrs by agar dilution method; summary of the method: as §2
[15] = tested on: Enterococcus; experiment: Antibacterial activity against vancomycin-resistant Enterococcus 4 after 18 to 20 hrs by agar dilution method; summary of the method: as §1
[16] = tested on: Enterococcus faecalis; experiment: Antibacterial activity against Enterococcus faecalis C474 after 18 to 20 hrs by agar dilution method; summary of the method: as §2
[17] = tested on: Staphylococcus aureus; experiment: Antibacterial activity against Staphylococcus aureus C463 after 18 to 20 hrs by agar dilution method; summary of the method: as §1

Compound	MIC [1] [mg/L]	MIC [2] [mg/L]	MIC [3] [mg/L]	MIC [4] [mg/L]	MIC [5] [mg/L]	MIC [6] [mg/L]	MIC [7] [mg/L]	MIC [8] [mg/L]	MIC [9] [mg/L]	MIC [10] [mg/L]	MIC [11] [mg/L]	MIC [12] [mg/L]	MIC [13] [mg/L]	MIC [14] [mg/L]	MIC [15] [mg/L]	MIC [16] [mg/L]	MIC [17] [mg/L]
CC(=O)NC[C@H]1CN(c2ccc(N3C/C(=N\N)C4(CC4)C3)c(F)c2)C(=O)O1	12.5 (≈ 33.3 µM)	12.5 (≈ 33.3 µM)	25 (≈ 66.6 µM)	25 (≈ 66.6 µM)	25 (≈ 66.6 µM)	25 (≈ 66.6 µM)	25 (≈ 66.6 µM)	25 (≈ 66.6 µM)	25 (≈ 66.6 µM)	25 (≈ 66.6 µM)	50 (≈ 133 µM)	12.5 (≈ 33.3 µM)	12.5 (≈ 33.3 µM)	12.5 (≈ 33.3 µM)	25 (≈ 66.6 µM)	25 (≈ 66.6 µM)	25 (≈ 66.6 µM)
CCO/N=C1\CN(c2ccc(N3C[C@H](CNC(C)=O)OC3=O)cc2F)CC12CC2	6.25 (≈ 15.5 µM)	6.25 (≈ 15.5 µM)	12.5 (≈ 30.9 µM)	12.5 (≈ 30.9 µM)	12.5 (≈ 30.9 µM)	12.5 (≈ 30.9 µM)	6.25 (≈ 15.5 µM)	6.25 (≈ 15.5 µM)	12.5 (≈ 30.9 µM)	12.5 (≈ 30.9 µM)	12.5 (≈ 30.9 µM)	12.5 (≈ 30.9 µM)	12.5 (≈ 30.9 µM)	12.5 (≈ 30.9 µM)	12.5 (≈ 30.9 µM)	25 (≈ 61.8 µM)	12.5 (≈ 30.9 µM)
CC(=O)NC[C@H]1CN(c2ccc(N3CC(=O)C4(CC4)C3)c(F)c2)C(=O)O1	1.56 (≈ 4.32 µM)	3.12 (≈ 8.63 µM)	1.56 (≈ 4.32 µM)	3.12 (≈ 8.63 µM)	0.78 (≈ 2.16 µM)	1.56 (≈ 4.32 µM)	1.56 (≈ 4.32 µM)	1.56 (≈ 4.32 µM)	1.56 (≈ 4.32 µM)	1.56 (≈ 4.32 µM)	1.56 (≈ 4.32 µM)	3.12 (≈ 8.63 µM)	3.12 (≈ 8.63 µM)	3.12 (≈ 8.63 µM)	3.12 (≈ 8.63 µM)	6.25 (≈ 17.3 µM)	3.12 (≈ 8.63 µM)
CO/N=C1\CN(c2ccc(N3C[C@H](CNC(C)=O)OC3=O)cc2F)CC12CC2	6.25 (≈ 16 µM)	6.25 (≈ 16 µM)	6.25 (≈ 16 µM)	6.25 (≈ 16 µM)	3.12 (≈ 7.99 µM)	6.25 (≈ 16 µM)	3.12 (≈ 7.99 µM)	6.25 (≈ 16 µM)	6.25 (≈ 16 µM)	6.25 (≈ 16 µM)	6.25 (≈ 16 µM)	12.5 (≈ 32 µM)	6.25 (≈ 16 µM)	6.25 (≈ 16 µM)	6.25 (≈ 16 µM)	12.5 (≈ 32 µM)	6.25 (≈ 16 µM)
CC(=O)NC[C@H]1CN(c2ccc(N3CCOCC3)c(F)c2)C(=O)O1 [LINEZOLID]	1.56 (≈ 4.62 µM)	1.56 (≈ 4.62 µM)	1.56 (≈ 4.62 µM)	1.56 (≈ 4.62 µM)	0.78 (≈ 2.31 µM)	1.56 (≈ 4.62 µM)	1.56 (≈ 4.62 µM)	1.56 (≈ 4.62 µM)	1.56 (≈ 4.62 µM)	1.56 (≈ 4.62 µM)	1.56 (≈ 4.62 µM)	3.12 (≈ 9.25 µM)	1.56 (≈ 4.62 µM)	1.56 (≈ 4.62 µM)	1.56 (≈ 4.62 µM)	1.56 (≈ 4.62 µM)	3.12 (≈ 9.25 µM)
